CendR NRP1 mod – modulators of CendR peptide binding to NRP-1, primary screen, biochemical, fluorescence polarization, uHTS. Neuropilin-1 (Homo sapiens), O14786. FAM-RPARPAR peptide binding to NRP-1. inhibition, % at 25 µM. 360,000 compounds, 0.85% hits;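 active means inhibition or corrected inhibition above about 18%, plus a signal ratio from 0.5 to 1.5, limit read from the data, passing the limit was not always enough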
Target sequence (O14786 whole entry, looked up): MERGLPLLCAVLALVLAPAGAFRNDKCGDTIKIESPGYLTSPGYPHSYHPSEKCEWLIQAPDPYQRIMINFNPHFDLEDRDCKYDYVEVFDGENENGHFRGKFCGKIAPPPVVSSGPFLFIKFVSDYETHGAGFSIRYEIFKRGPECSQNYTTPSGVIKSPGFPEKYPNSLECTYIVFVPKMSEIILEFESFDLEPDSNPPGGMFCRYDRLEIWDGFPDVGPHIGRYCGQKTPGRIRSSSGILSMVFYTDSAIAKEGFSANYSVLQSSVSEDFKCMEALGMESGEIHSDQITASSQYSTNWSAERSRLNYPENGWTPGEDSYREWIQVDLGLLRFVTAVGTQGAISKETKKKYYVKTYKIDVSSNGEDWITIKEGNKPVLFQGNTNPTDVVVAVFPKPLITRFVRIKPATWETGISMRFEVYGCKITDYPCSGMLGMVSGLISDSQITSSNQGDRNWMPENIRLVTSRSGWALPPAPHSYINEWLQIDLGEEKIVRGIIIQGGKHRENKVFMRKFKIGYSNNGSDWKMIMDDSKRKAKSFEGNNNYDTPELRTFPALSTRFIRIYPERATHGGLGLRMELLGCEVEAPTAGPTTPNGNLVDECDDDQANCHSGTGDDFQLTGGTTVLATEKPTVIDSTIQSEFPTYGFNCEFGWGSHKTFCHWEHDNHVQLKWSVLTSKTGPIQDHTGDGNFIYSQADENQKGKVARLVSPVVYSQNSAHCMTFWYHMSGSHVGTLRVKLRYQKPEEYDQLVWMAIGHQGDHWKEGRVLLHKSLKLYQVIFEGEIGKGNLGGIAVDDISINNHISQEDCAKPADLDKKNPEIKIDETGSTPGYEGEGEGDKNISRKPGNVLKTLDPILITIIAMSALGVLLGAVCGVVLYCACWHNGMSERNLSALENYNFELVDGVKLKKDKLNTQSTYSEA
DAGLB inhibitor – DAGLB lipase inhibitors, primary screen, biochemical, fluorescence, HTS; Diacylglycerol lipase-beta (Homo sapiens), Q8NCG7; 340,000 compounds, 0.059% hits; inhibition, % at 5.17 µM; HEK293T DAGLB membrane lysate, EnzChek fluorogenic substrate; AID 504411, 2011; in the data active means inhibition above about 34%;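 further: 0% = enzyme with vehicle and 100% = wells lacking enzyme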
MIN6 prolif – inducers of MIN6 beta-cell proliferation, primary screen, ATP luminescence, uHTS | MIN6 cells proliferation, ATPlite luminescence, 48 h; cells starved in 0.2% serum; 100% = growth in 10% serum | proliferation, % at 10 µM | 330,000 compounds, 0.29% hits | AID 2380, 2010;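 active means compounds whose signal lies at least 3.5 SD above the mean of all wells on their plate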;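 further: 0% = DMSO-treated cells in low-serum medium and 100% = 10% serum control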
MT1-MMP act inh – blockers of MT1-MMP proenzyme processing, primary screen, HT1080 RFP-PRO-GFP cells, GFP/RFP fluorescence; GFP/RFP ratio fluorescence, overnight; percent of plate control window, DMSO zero; GFP/RFP ratio change, % at 20 µM; 360,000 compounds, 0.061% hits;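 active means GFP/RFP ratio change of at least 30% with cell ATP level not reduced by more than half and red fluorescence within 50% of control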
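Read-out: GFP/RFP fluorescence ratio; Test system: RFP-PRO-GFP reporter HT1080 cells; Compound dosing: single-point 20 µM compound, 1% DMSO; Times: overnight compound exposure at 37 °C.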
Myeloid diff 2 – induction of myeloid progenitor differentiation, primary screen, cell-based, flow cytometry, MLPCN library; ER-HoxA9 myeloid progenitors, lysozyme-GFP differentiation; calls only at 10 µM; 360,000 compounds, 1% hits; AID 624256, 2012;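 active means normalized GFP-positive differentiation at or above the plate's own cutoff, the solvent-only control mean plus 3 SD; inconclusive means no clear call, values can overlap the other calls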;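 further: cells exposed to compound for four days before flow analysis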
SENP1 inh – human SENP1 catalytic domain inhibitors, primary screen, biochemical, FRET, uHTS | Sentrin-specific protease 1 (Homo sapiens), Q9P0U3 | recombinant SENP1 catalytic domain, CyPet-SUMO1-YPet FRET cleavage | inhibition, % at 10 µM | 360,000 compounds, 0.21% hits | AID 624204, 2012;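 active means inhibition at least 30% at 10 µM, raw YFP signal under a set limit, fluorescence ratio 0.5 to 1.5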;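 further: 0% = enzyme with DMSO and 100% = no enzyme wells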
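Test system: hSENP1 catalytic domain, recombinant; Amount: 20 pM final SENP1 enzyme; Medium: Tris pH 8 buffer plus EDTA, NaCl, BME, BSA, NP40, catalase; Schedule: 50 min enzyme reaction, room temperature, light-protected; Technique: FRET fluorescence in CFP and YFP emission channels; Controls: no-enzyme wells low, DMSO-plus-enzyme wells high control.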
Numbers without * were called inactive; ! = not active in a repeat. Shown are actives, neighbours in structure and some others; about 2.4% of the full set was active somewhere.

Results for CSc1nsc(/C=C/Nc2cccc(Cl)c2)c1C#N ?
CendR NRP1 mod: -70.4; DAGLB inhibitor: -3.1; MIN6 prolif: -5.4; MT1-MMP act inh: -31.8; Myeloid diff 2: active; SENP1 inh: -35.5

How did CC(C)c1ccc(NC2CCCN(C(=O)CCN3CCCC3=O)C2)cc1 (stereo unspecified) do in these assays?
CendR NRP1 mod: 14.1; DAGLB inhibitor: -2.4; MIN6 prolif: -1.6; MT1-MMP act inh: -1.9; Myeloid diff 2: active; SENP1 inh: 2.6

What do the screens show for `COc1ccc(NC2CCCN(C(=O)c3ccc4nccnc4c3)C2)cc1OC` (stereo unspecified)?
CendR NRP1 mod: -3.8; DAGLB inhibitor: 2.0; MIN6 prolif: -2.4; MT1-MMP act inh: -0.6; Myeloid diff 2: inactive; SENP1 inh: 0.9

How did Cc1ccc(N2CC(C(=O)NC3CC3)CC2=O)cc1Cl (stereo unspecified) do in these assays?
CendR NRP1 mod: -2.2; DAGLB inhibitor: 1.9; MIN6 prolif: -0.4; MT1-MMP act inh: -2.9; Myeloid diff 2: inactive; SENP1 inh: -0.8

How did CN(C)/N=C/c1ccc(Sc2ccc([N+](=O)[O-])cc2[N+](=O)[O-])o1 do in these assays?
CendR NRP1 mod: 32.7*; DAGLB inhibitor: -4.1; MIN6 prolif: -6.2; MT1-MMP act inh: -4.2; Myeloid diff 2: inactive; SENP1 inh: -0.4

What do the screens show for `CC(NC(=O)CSc1nc2c(c(C(F)(F)F)n1)CCc1ccccc1-2)c1ccccc1` (stereo unspecified)?
CendR NRP1 mod: 28.4*; DAGLB inhibitor: -1.1; MIN6 prolif: -5.2; MT1-MMP act inh: -2.8; Myeloid diff 2: inactive; SENP1 inh: -0.4

How did Cc1ccc(NC(=O)CSc2nnnn2-c2ccc3c(c2)OCO3)cc1C do in these assays?
CendR NRP1 mod: -17.0; DAGLB inhibitor: 5.4; MIN6 prolif: 0.5; MT1-MMP act inh: -4.4; Myeloid diff 2: active; SENP1 inh: 3.9

What do the screens show for `N#CC1(NC(=O)COC(=O)c2cc(O)c3ccccc3c2O)CCCCC1`?
CendR NRP1 mod: -5.7; DAGLB inhibitor: 5.3; MIN6 prolif: -7.1; MT1-MMP act inh: -10.7; Myeloid diff 2: active; SENP1 inh: -18.2

What do the screens show for `COc1ccc(-c2noc(CCC(=O)Nc3cccnc3)n2)cc1`?
CendR NRP1 mod: -11.6; DAGLB inhibitor: -0.9; MIN6 prolif: -3.2; MT1-MMP act inh: 3.0; Myeloid diff 2: active; SENP1 inh: 1.7

How did O=C1/C(=C/c2ccc(O)c([N+](=O)[O-])c2)SC(=S)N1Cc1ccccc1 do in these assays?
CendR NRP1 mod: -171.3; DAGLB inhibitor: 6.3; MIN6 prolif: -5.7; MT1-MMP act inh: -28.2; Myeloid diff 2: inactive; SENP1 inh: 37.5*

Results for COc1ccccc1NS(=O)(=O)c1cc([N+](=O)[O-])ccc1N/N=C/c1c(C)[nH]c2ccccc12 ?
CendR NRP1 mod: -105.3; DAGLB inhibitor: 15.8; MIN6 prolif: -3.0; MT1-MMP act inh: -140.5; Myeloid diff 2: active; SENP1 inh: -0.1

How did Cc1ccc([N+](=O)[O-])cc1NC(=S)NC(=O)c1cccs1 do in these assays?
CendR NRP1 mod: 1.4; DAGLB inhibitor: -1.4; MIN6 prolif: -1.3; MT1-MMP act inh: 4.5; Myeloid diff 2: inactive; SENP1 inh: -0.1

Results for COc1cccc(-c2ccc(NC(=O)C3CCCN(CCCn4cccn4)C3)cc2)c1 (stereo unspecified) ?
CendR NRP1 mod: -2.1; DAGLB inhibitor: 1.3; MIN6 prolif: -7.3; MT1-MMP act inh: 3.1; Myeloid diff 2: inactive; SENP1 inh: -0.4

What do the screens show for `CN(C)c1ccc(/C=C2/C[N+](C)(C)C/C(=C/c3ccc(N(C)C)cc3)C2=O)cc1`?
CendR NRP1 mod: 145.0; DAGLB inhibitor: -6.7; MT1-MMP act inh: -10.9; SENP1 inh: -27.8

Results for COc1cccc(CNC(=O)COc2cccc(-n3cnnn3)c2)c1 ?
CendR NRP1 mod: 6.0; DAGLB inhibitor: 2.7; MIN6 prolif: 3.4; MT1-MMP act inh: 4.8; Myeloid diff 2: inactive; SENP1 inh: 0.9

How did Cc1cnc(C(=O)OCC(=O)c2ccccc2)cn1 do in these assays?
CendR NRP1 mod: 3.0; DAGLB inhibitor: -0.2; MIN6 prolif: -1.6; MT1-MMP act inh: 2.9; Myeloid diff 2: inactive; SENP1 inh: -0.2

What do the screens show for `CN(C)CCOC(c1ccc(Cl)cc1)c1ccccn1` (stereo unspecified)?
CendR NRP1 mod: 21.2*!; DAGLB inhibitor: 1.9; MIN6 prolif: 1.8; MT1-MMP act inh: -3.5; Myeloid diff 2: inactive; SENP1 inh: 2.9

Results for CC(NC(=O)/C=C/c1ccccc1[N+](=O)[O-])C1CC2CCC1C2 (stereo unspecified) ?
CendR NRP1 mod: 16.2; DAGLB inhibitor: -2.4; MIN6 prolif: -2.7; MT1-MMP act inh: -2.8; SENP1 inh: 1.7

How did N#CCOc1ccccc1CNC[C@H]1O[C@@H](n2cnc(C(N)=O)n2)[C@H](O)[C@@H]1O do in these assays?
CendR NRP1 mod: -7.4; DAGLB inhibitor: -3.3; MT1-MMP act inh: -0.6; Myeloid diff 2: inactive; SENP1 inh: 0.0

Results for CCOc1ccc(C(=O)Nc2nnc(S(=O)(=O)N(C)Cc3ccco3)s2)cc1 ?
CendR NRP1 mod: -31.6; DAGLB inhibitor: -2.6; MIN6 prolif: 0.0; MT1-MMP act inh: -1.6; Myeloid diff 2: inconclusive; SENP1 inh: -5.0

How did Cc1nc(S/C(=C/c2ccc(-c3ccc(Cl)cc3)o2)C(=O)O)n[nH]1 do in these assays?
CendR NRP1 mod: 36.1*; DAGLB inhibitor: 4.8; MIN6 prolif: -6.3; MT1-MMP act inh: 0.4; Myeloid diff 2: inactive; SENP1 inh: -14.5

How did CCOC(=O)c1ccc2ncc(C(=O)OCC)c(NCCN(C)C)c2c1 do in these assays?
CendR NRP1 mod: 60.0*; DAGLB inhibitor: -4.5; MIN6 prolif: -0.5; MT1-MMP act inh: -13.6; Myeloid diff 2: inactive; SENP1 inh: -5.2

How did CCCCn1c(-c2ccc(Cl)c(Cl)c2)nc2cc3[nH]c(=O)c(C(C)C)nc3cc21 do in these assays?
CendR NRP1 mod: -20.5; DAGLB inhibitor: -1.7; MIN6 prolif: -3.1; MT1-MMP act inh: -4.6; Myeloid diff 2: inactive; SENP1 inh: -55.5

Results for Cc1ccc(Nc2nc(N)c([N+](=O)[O-])c(NCc3ccccc3)n2)cc1 ?
CendR NRP1 mod: -3.1; MIN6 prolif: -1.8; MT1-MMP act inh: -2.0; Myeloid diff 2: inactive; SENP1 inh: -2.6

How did Nc1ccc(CSc2ccccc2)cc1 do in these assays?
CendR NRP1 mod: 1.6; DAGLB inhibitor: 3.0; MT1-MMP act inh: 1.7; Myeloid diff 2: inactive; SENP1 inh: 2.6

Compound activity: PubChem BioAssay, several laboratories
